Reference: ChEMBL document CHEMBL4382268, “Glycyrrhetinic acid derivatives containing aminophosphonate ester species as multidrug resistance reversers that block the NF-κB pathway and cell proliferation” (Bioorg Med Chem Lett, 2018)
pIC50: −log10 of the molar value. The source made the active and inactive calls. The calls are words filed in the database; no cut-off is given here.

Experiments:
[1] = system: L02; experiment: Antiproliferative activity against human HL-7702 cells after 48 hrs by MTT assay; format: functional, cell-based; details: L02, 48 h
Procedure, shortened: (§1)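 MTT read-out of antiproliferative activity across cancer lines HepG-2, NCI-H460, MGC-803, A549 and MG-63 and normal liver line HL-7702. IC50 given as mean ± S.D. of three separate experiments, each run in triplicate.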

[2] = system: HepG2; experiment: Antiproliferative activity against human HepG2 cells after 48 hrs by MTT assay; format: functional, cell-based; details: HepG2, 48 h; procedure, shortened: as §1
[3] = system: NCI-H460; experiment: Antiproliferative activity against human NCI-H460 cells after 48 hrs by MTT assay; format: functional, cell-based; details: NCI-H460, 48 h; procedure, shortened: as §1
[4] = system: MGC-803; experiment: Antiproliferative activity against human MGC803 cells after 48 hrs by MTT assay; format: functional, cell-based; details: MGC-803, 48 h; procedure, shortened: as §1
[5] = system: A549; experiment: Antiproliferative activity against human A549 cells after 48 hrs by MTT assay; format: functional, cell-based; details: A549, 48 h; procedure, shortened: as §1
[6] = system: MG-63; experiment: Antiproliferative activity against human MG63 cells after 48 hrs by MTT assay; format: functional, cell-based; details: MG-63, 48 h; procedure, shortened: as §1
[7] = target: Inhibitor of NF-kappa-B kinase alpha/beta (Homo sapiens) (UniProt O14920+O15111); experiment: Inhibition of IKKalpha/beta-mediated IkappaBalpha phosphorylation in human A549 cells after 24 hrs by Western blot analysis; format: cell-based
Procedure, shortened: (§2)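 A549 cells exposed to 5, 10 and 20 µM for 24 h. Western blots probed for NF-κB, p-IκBα, IκBα and p-IKKα/β, with GAPDH as internal control. Three experiments, representative blot shown.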

[8] = species on record: Homo sapiens; experiment: Inhibition of TNF-alpha induced activation of NF-kappaB (unknown origin) assessed as reduction in DNA binding ability at 5 to 20 uM by cell based ELISA relative to TNF-alpha alone
Procedure, shortened: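 ELISA-type DNA-binding assay of NF-κB in TNF-α-stimulated A549 cells treated at 5, 10 and 20 µM. Compared against untreated and TNF-α-only controls. Mean ± SD, p < 0.05, three runs.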

[9] = system: A549; experiment: Reduction in IkappaBalpha level in human A549 cells up to 20 uM after 24 hrs by Western blot analysis; format: functional, cell-based; procedure, shortened: as §2
[10] = system: SK-OV-3; experiment: Growth inhibition of cisplatin sensitive human SKOV3 cells after 48 hrs by MTT assay; format: functional, cell-based; details: SK-OV-3, 48 h
Procedure, shortened: (§3)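 MTT growth inhibition in the paired ovarian lines, cisplatin-sensitive SK-OV-3 and cisplatin-resistant SK-OV-3/CDDP. IC50 given as mean ± S.D. of three separate experiments, each in triplicate.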

[11] = Growth inhibition of cisplatin-resistant human SKOV3/DDP cells after 48 hrs by MTT assay; format: functional; details: SK-OV-3, 48 h; procedure, shortened: as §3
[12] = Selectivity ratio of IC50 for cisplatin-resistant human SKOV3/DDP cells to IC50 for cisplatin sensitive human SKOV3 cells; format: functional
Procedure, shortened: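 IC50 determined in resistant SK-OV-3/CDDP cells divided by IC50 in parental SK-OV-3 cells. Each IC50 by MTT, three separate experiments each in triplicate.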

[13] = system: A549; experiment: Induction of apoptosis in human A549 cells after 24 hrs by annexin V-FITC/propidium iodide staining-based flow cytometry analysis; format: functional, cell-based
Procedure, shortened: (§4)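 A549 cells treated at 5, 10 and 20 µM for 24 h, then harvested and stained with Annexin V-FITC and PI. Flow cytometry quadrants: Q1 necrotic, Q2 late apoptotic/necrotic, Q3 early apoptotic, Q4 living. Performed three times.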

[14] = system: A549; experiment: Induction of apoptosis in human A549 cells assessed as early apoptotic cells at 5 uM after 24 hrs by annexin V-FITC/propidium iodide staining-based flow cytometry analysis (reference value: 1.28%); format: functional; procedure, shortened: as §4
[15] = system: A549; experiment: Induction of apoptosis in human A549 cells assessed as late apoptotic cells at 5 uM after 24 hrs by annexin V-FITC/propidium iodide staining-based flow cytometry analysis (reference value: 2.20%); format: functional; procedure, shortened: as §4
[16] = system: A549; experiment: Induction of apoptosis in human A549 cells assessed as necrotic apoptotic cells at 5 uM after 24 hrs by annexin V-FITC/propidium iodide staining-based flow cytometry analysis (reference value: 0.520%); format: functional; procedure, shortened: as §4
[17] = system: A549; experiment: Induction of apoptosis in human A549 cells assessed as viable cells at 5 uM after 24 hrs by annexin V-FITC/propidium iodide staining-based flow cytometry analysis (reference value: 96.0%); format: functional; details: A549, 24 h, read-out: Activity; procedure, shortened: as §4
[18] = system: A549; experiment: Induction of apoptosis in human A549 cells assessed as late apoptotic cells at 10 uM after 24 hrs by annexin V-FITC/propidium iodide staining-based flow cytometry analysis (reference value: 2.20%); format: functional; procedure, shortened: as §4
[19] = system: A549; experiment: Induction of apoptosis in human A549 cells assessed as necrotic apoptotic cells at 10 uM after 24 hrs by annexin V-FITC/propidium iodide staining-based flow cytometry analysis (reference value: 0.520%); format: functional; procedure, shortened: as §4
[20] = system: A549; experiment: Induction of apoptosis in human A549 cells assessed as early apoptotic cells at 20 uM after 24 hrs by annexin V-FITC/propidium iodide staining-based flow cytometry analysis (reference value: 1.28%); format: functional; procedure, shortened: as §4
[21] = system: A549; experiment: Induction of apoptosis in human A549 cells assessed as late apoptotic cells at 20 uM after 24 hrs by annexin V-FITC/propidium iodide staining-based flow cytometry analysis (reference value: 2.20%); format: functional; procedure, shortened: as §4
[22] = system: A549; experiment: Induction of apoptosis in human A549 cells assessed as viable cells at 20 uM after 24 hrs by annexin V-FITC/propidium iodide staining-based flow cytometry analysis (reference value: 96.0%); format: functional; details: A549, 24 h, read-out: Activity; procedure, shortened: as §4
[23] = system: A549; experiment: Cell cycle arrest in human A549 cells assessed as accumulation at G1 phase at 5 uM after 24 hrs by propidium iodide staining based flow cytometry (reference value: 47.0%); format: functional
[24] = system: A549; experiment: Cell cycle arrest in human A549 cells assessed as accumulation at S phase at 5 uM after 24 hrs by propidium iodide staining based flow cytometry (reference value: 38.76%); format: functional
[25] = system: A549; experiment: Cell cycle arrest in human A549 cells assessed as accumulation at G1 phase at 10 uM after 24 hrs by propidium iodide staining based flow cytometry (reference value: 47.0%); format: functional
[26] = system: A549; experiment: Cell cycle arrest in human A549 cells assessed as accumulation at S phase at 10 uM after 24 hrs by propidium iodide staining based flow cytometry (reference value: 38.76%); format: functional
[27] = system: A549; experiment: Cell cycle arrest in human A549 cells assessed as accumulation at G2 phase at 20 uM after 24 hrs by propidium iodide staining based flow cytometry (reference value: 14.1%); format: functional
[28] = system: A549; experiment: Antimigratory activity against human A549 cells after 24 hrs by crystal violet staining based fluorescence microscopic analysis; format: functional, cell-based
Procedure, shortened: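 Transwell migration of A549 cells incubated at 5, 10 and 20 µM for 24 h. Performed three times, representative images shown.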

[29] = system: A549; experiment: Induction of mitochondrial membrane potential loss in human A549 cells at 5 to 20 uM after 24 hrs by JC-1 staining-based fluorescence microscopic analysis; format: functional, cell-based
Procedure, shortened: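 A549 cells treated at 5, 10 and 20 µM for 24 h, then loaded with JC-1 probe for 30 min. Red J-aggregate and green J-monomer fluorescence viewed by fluorescence microscopy. Three experiments.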

[30] = system: A549; experiment: Induction of ROS generation in human A549 cells at 5 to 20 uM after 24 hrs by DCFH-DA staining-based fluorescence microscopic analysis; format: functional, cell-based
Procedure, shortened: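 Intracellular ROS in A549 cells after 24 h incubation, using DCF-DA probe. Green cytoplasmic fluorescence viewed by fluorescence microscopy against untreated control. Three experiments.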

For `CCOP(=O)(OCC)C(Nc1ccc(CC(=O)NCCCCNC(=O)[C@@]2(C)CC[C@]3(C)CC[C@]4(C)C(=CC(=O)[C@@H]5[C@@]6(C)CC[C@H](OC(C)=O)C(C)(C)[C@@H]6CC[C@]54C)[C@@H]3C2)cc1)c1ccc(F)cc1` (stereo not given in full), the pIC50 [1] was less than 4.30, the pIC50 [2] was 5.04 and the pIC50 [3] was 5.08. The pIC50 [4] was 5.06, the pIC50 [5] was 5.20 and the pIC50 [6] was 5.05. The inhibition [7] was “Dose-dependent effect”, the fold change (FC) [8] was 2.3 and the Activity [9] was “Active”. For the same compound, the pIC50 [10] was 5.01, the pIC50 [11] was 5.05 and the “Ratio IC50” value [12] was 0.92. The Activity [13] was “Dose-dependent effect”, the Activity [14] was 1.96% and the Activity [15] was 11.6%. For the same compound, the Activity [16] was 0.09%, the viability at 5 µM [17] was 86.4% and the Activity [18] was 22.6%. It also gave an Activity [19] of 0.386%, an Activity [20] of 19.5% and an Activity [21] of 39.7%. The viability at 20 µM [22] was 40.3%, the Activity [23] was 59.91% and the Activity [24] was 40.09%. For the same compound, the Activity [25] was 46.5%, the Activity [26] was 43.6% and the Activity [27] was 2.66%. The Activity [28] was “Dose-dependent effect”, the Activity [29] was “Active” and the Activity [30] was “Active”.
